Test results published in ChEMBL document CHEMBL4715751, “Novel N-substituted indole Schiff bases as dual inhibitors of cyclooxygenase-2 and 5-lipoxygenase enzymes: Synthesis, biological activities in vitro and docking study” (Eur J Med Chem, 2016).
Calls of active or inactive are those of the source. No cut-off for these calls is given here.

Tests used:
HUVEC [1] = experiment: Antiinflammatory activity in HUVEC assessed as reduction in TNF-alpha-induced E-selectin expression at 50 uM preincubated for 30 mins followed by TNF-alpha addition and measured after 4 hrs by ELISA; assay type: functional; conditions: Homo sapiens, time 4.5 hrs
Procedure, shortened: (§1)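 HUVECs seeded at 1×10^4/well and grown to confluence; indole derivatives (50 μM) added 30 min before TNFα 10 ng/ml, then 4 h further incubation. Cells fixed and E-selectin (ELAM) measured by ELISA. Parallel Calcein AM read-out monitored non-specific toxicity. Curcumin 10 μM served as positive control.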

CCRF-CEM = experiment: Cytotoxicity against human CEM cells assessed as reduction in cell viability after 72 hrs by calcein-AM staining based fluorescence analysis
Procedure, shortened: (§2)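 Cells in DMEM with 10% FBS, 2 mmol/l L-glutamine, penicillin/streptomycin, 37 °C, 5% CO2. About 1.0×10^5 cells/ml plated, stabilized 24 h, then compounds added from DMSO stocks (final DMSO ≤0.6%), six 3-fold dilutions, top final concentration generally 50 µM. After 72 h, Calcein AM added for 1 h. Fluorescence expressed as % of DMSO controls; IC50 taken from dose-response curves. Means ±SD of three independent experiments in triplicate.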

MCF7 = experiment: Cytotoxicity against human MCF7 cells assessed as reduction in cell viability after 72 hrs by calcein-AM staining based fluorescence analysis; conditions: MCF7, 72 h; procedure, shortened: as §2
HeLa = experiment: Cytotoxicity against human HeLa cells assessed as reduction in cell viability after 72 hrs by calcein-AM staining based fluorescence analysis; procedure, shortened: as §2
BJ = experiment: Cytotoxicity against human BJ cells assessed as reduction in cell viability after 72 hrs by calcein-AM staining based fluorescence analysis; procedure, shortened: as §2
[2] = molecular target: T1, Prostaglandin G/H synthase 1 (Ovis aries, UniProt P05979); experiment: Inhibition of ovine COX-1 assessed as appearance of oxidized TMPD level by EIA method
T1 sequence (P05979 whole entry): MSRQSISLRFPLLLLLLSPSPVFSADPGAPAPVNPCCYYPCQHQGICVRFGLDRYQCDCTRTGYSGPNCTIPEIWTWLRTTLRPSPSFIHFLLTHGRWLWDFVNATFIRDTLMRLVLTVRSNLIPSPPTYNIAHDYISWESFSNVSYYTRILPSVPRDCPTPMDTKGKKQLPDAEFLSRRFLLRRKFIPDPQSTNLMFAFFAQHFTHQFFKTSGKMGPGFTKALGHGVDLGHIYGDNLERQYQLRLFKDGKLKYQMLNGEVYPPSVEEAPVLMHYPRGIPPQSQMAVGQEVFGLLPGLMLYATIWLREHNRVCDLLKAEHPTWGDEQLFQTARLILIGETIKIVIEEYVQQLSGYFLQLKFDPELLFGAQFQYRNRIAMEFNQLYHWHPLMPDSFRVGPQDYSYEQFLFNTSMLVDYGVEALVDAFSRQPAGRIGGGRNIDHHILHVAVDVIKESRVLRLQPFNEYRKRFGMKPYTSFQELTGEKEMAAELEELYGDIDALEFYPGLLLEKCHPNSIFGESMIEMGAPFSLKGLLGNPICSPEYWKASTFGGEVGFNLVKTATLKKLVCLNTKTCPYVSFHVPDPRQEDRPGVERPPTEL

[3] = Inhibition of potato 5-LOX assessed as reduction in hydroperoxide level by EIA method; design: species or system Solanum tuberosum
Procedure, shortened: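 Potato 5-LOX kit detecting hydroperoxides formed by lipoxygenation. Compounds dissolved in minimal DMSO and diluted in 0.1 M Tris HCl, pH 7.4, tested at 0.001, 1, 5, 10 μM. IC50 derived per the manufacturer's instructions, mean of two determinations.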

HUVEC [4] = experiment: Antiinflammatory activity in HUVEC assessed as reduction in TNF-alpha-induced E-selectin expression at 30 to 50 uM preincubated for 30 mins followed by TNF-alpha addition and measured after 4 hrs by ELISA; assay type: functional; conditions: dose 30-50 µM, time 4.5 hrs; for Activity: Homo sapiens; procedure, shortened: as §1
HUVEC [5] = experiment: Cytotoxicity against HUVEC assessed as reduction in cell viability measured after 24 hrs by calcein-AM staining based fluorescence analysis; design: species or system Homo sapiens; conditions: for Activity: human, huvec, time 24 hrs

IC50 [2] | IC50 [3] | Structure (SMILES) | Activity (HUVEC [1]) | IC50 (CCRF-CEM) | IC50 (MCF7) | IC50 (HeLa) | IC50 (BJ) | Activity (HUVEC [4]) | Activity (HUVEC [5]) | inhibition at 50 µM (HUVEC [1]) | IC50 (HUVEC [5]; Homo sapiens, HUVEC) | inhibition (INH) (HUVEC [4])
– | – | Cc1c(/N=C/c2cn(CC(=O)Nc3ccccc3)c3ccccc23)c(=O)n(-c2ccccc2)n1C | Active | > 50 µM | > 50 µM | > 50 µM | > 50 µM | – | – | – | – | –
– | – | COc1ccc(NC(=O)Cn2cc(/C=N/c3c(C)n(C)n(-c4ccccc4)c3=O)c3ccccc32)cc1 | Active | 50 µM | > 50 µM | > 50 µM | 50 µM | – | – | – | – | –
7.65 µM | 7.54 µM | Cc1c(/N=C/c2cn(C(=O)c3ccccc3)c3ccccc23)c(=O)n(-c2ccccc2)n1C | – | – | – | – | – | Active | Non-Toxic | – | – | –
– | – | CCOC(=O)c1ccc(NC(=O)Cn2cc(/C=N/n3cnnc3)c3ccccc32)cc1 | – | > 50 µM | > 50 µM | > 50 µM | 31.3 µM | – | – | 15% | – | –
10.4 µM | 6.54 µM | O=C(c1ccccc1)n1cc(/C=N/n2cnnc2)c2ccccc21 | – | – | – | – | – | Active | Non-Toxic | – | – | –
– | – | COc1ccc(NC(=O)Cn2cc(/C=N/n3cnnc3)c3ccccc32)cc1 | – | > 50 µM | > 50 µM | > 50 µM | > 50 µM | – | – | 15% | – | –
– | – | O=C(Cn1cc(/C=N/n2cnnc2)c2ccccc21)Nc1ccccc1 | Active | > 50 µM | > 50 µM | > 50 µM | > 50 µM | – | – | – | – | –
9.21 µM | 7.41 µM | C(=N\n1cnnc1)/c1cn(Cc2ccccc2)c2ccccc12 | – | – | – | – | – | Active | – | – | 14.9 µM | –
11.2 µM | 5.98 µM | Cc1c(/N=C/c2cn(Cc3ccccc3)c3ccccc23)c(=O)n(-c2ccccc2)n1C | – | – | – | – | – | Active | Non-Toxic | – | – | –
– | – | CCOC(=O)c1ccc(NC(=O)Cn2cc(/C=N/c3c(C)n(C)n(-c4ccccc4)c3=O)c3ccccc32)cc1 | Active | 29.7 µM | 38.1 µM | 24.8 µM | 50 µM | – | – | – | – | –
– | – | Cc1c(/N=C/c2c[nH]c3ccccc23)c(=O)n(-c2ccccc2)n1C | Active | > 50 µM | > 50 µM | > 50 µM | > 50 µM | – | – | – | – | –
8.65 µM | 8.11 µM | O=C(c1ccc(Cl)cc1)n1cc(/C=N/n2cnnc2)c2ccccc21 | – | – | – | – | – | Active | Non-Toxic | – | – | –
– | – | CC(=O)c1ccc(NC(=O)Cn2cc(/C=N/c3c(C)n(C)n(-c4ccccc4)c3=O)c3ccccc32)cc1 | Active | 42.9 µM | > 50 µM | > 50 µM | > 50 µM | – | – | – | – | –
10.8 µM | 5.78 µM | Cc1ccc(C(=O)n2cc(/C=N/c3c(C)n(C)n(-c4ccccc4)c3=O)c3ccccc32)cc1 | – | – | – | – | – | Active | Non-Toxic | – | – | –
– | – | Cc1ccc(NC(=O)Cn2cc(/C=N/n3cnnc3)c3ccccc32)cc1 | Active | > 50 µM | > 50 µM | > 50 µM | > 50 µM | – | – | – | – | –
– | – | CC(=O)c1ccc(NC(=O)Cn2cc(/C=N/n3cnnc3)c3ccccc32)cc1 | Active | > 50 µM | > 50 µM | > 50 µM | > 50 µM | – | – | – | – | –
– | – | O=C(Cn1cc(/C=N/n2cnnc2)c2ccccc21)Nc1ccc(O)cc1 | Active | > 50 µM | > 50 µM | > 50 µM | > 50 µM | – | – | – | – | –
– | – | Cc1ccc(NC(=O)Cn2cc(/C=N/c3c(C)n(C)n(-c4ccccc4)c3=O)c3ccccc32)cc1 | Active | 42 µM | > 50 µM | > 50 µM | 49 µM | – | – | – | – | –
7.89 µM | 6.54 µM | Cc1ccc(C(=O)n2cc(/C=N/n3cnnc3)c3ccccc32)cc1 | – | – | – | – | – | – | Non-Toxic | – | – | 33%
9.25 µM | 9.11 µM | Cc1c(/N=C/c2cn(C(=O)c3ccc(Cl)cc3)c3ccccc23)c(=O)n(-c2ccccc2)n1C | – | – | – | – | – | Active | Non-Toxic | – | – | –
– | – | Cc1c(/N=C/c2cn(CC(=O)Nc3ccc(O)cc3)c3ccccc23)c(=O)n(-c2ccccc2)n1C | Active | > 50 µM | > 50 µM | > 50 µM | 50 µM | – | – | – | – | –
– | – | C(=N\n1cnnc1)/c1c[nH]c2ccccc12 | Active | > 50 µM | > 50 µM | 9.9 µM | > 50 µM | – | – | – | – | –

Structure (SMILES) | IC50 [2] | IC50 [3] | Activity (HUVEC [1]) | IC50 (CCRF-CEM) | IC50 (MCF7) | IC50 (HeLa) | IC50 (BJ) | Activity (HUVEC [4]) | Activity (HUVEC [5]) | inhibition at 50 µM (HUVEC [1]) | IC50 (HUVEC [5]; Homo sapiens, HUVEC) | inhibition (INH) (HUVEC [4])
O=c1c(O)c(-c2ccc(O)c(O)c2)oc2cc(O)cc(O)c12 [QUERCETIN] | – | 5.96 µM | – | – | – | – | – | – | – | – | – | –
